Measured values taken from ChEMBL document CHEMBL1141482, “Selective, high affinity A(2B) adenosine receptor antagonists: N-1 monosubstituted 8-(pyrazol-4-yl)xanthines” (Bioorg Med Chem Lett, 2008).

Assays:
Adenosine receptor A2b = molecular target: T1, Adenosine receptor A2b (Homo sapiens, UniProt P29275); test: Displacement of [3H]-ZM241385 from human A2B receptor expressed in HEK293 cell membranes
T1 sequence (P29275 whole entry): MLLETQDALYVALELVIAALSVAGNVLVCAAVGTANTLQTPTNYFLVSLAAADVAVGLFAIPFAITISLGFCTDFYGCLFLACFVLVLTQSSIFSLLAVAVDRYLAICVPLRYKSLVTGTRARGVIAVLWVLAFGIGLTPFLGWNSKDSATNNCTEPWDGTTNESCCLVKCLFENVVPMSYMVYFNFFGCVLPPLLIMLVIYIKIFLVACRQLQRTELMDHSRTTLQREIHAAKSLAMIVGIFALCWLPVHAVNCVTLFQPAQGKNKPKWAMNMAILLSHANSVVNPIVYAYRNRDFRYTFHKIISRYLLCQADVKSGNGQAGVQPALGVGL
Method in brief: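 Membranes from HEK cells expressing A2B; binding sites labeled with 3H-ZM241385 at 14 nM and displaced competitively.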

Adenosine receptor A1 = molecular target: T2, Adenosine receptor A1 (Homo sapiens, UniProt P30542); test: Displacement of [3H]-CPX from human A1 receptor expressed in CHO cell membranes
T2 sequence (P30542 whole entry): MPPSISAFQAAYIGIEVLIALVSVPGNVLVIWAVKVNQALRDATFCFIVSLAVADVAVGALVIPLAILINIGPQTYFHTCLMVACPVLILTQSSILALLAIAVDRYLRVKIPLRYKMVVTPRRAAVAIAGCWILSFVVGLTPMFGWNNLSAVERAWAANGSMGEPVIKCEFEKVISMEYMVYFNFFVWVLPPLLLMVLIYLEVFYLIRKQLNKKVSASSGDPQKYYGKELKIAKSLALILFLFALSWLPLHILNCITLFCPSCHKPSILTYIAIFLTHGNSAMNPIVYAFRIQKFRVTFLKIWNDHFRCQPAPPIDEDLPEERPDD
Method in brief: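 Competitive binding on membranes prepared from A1-expressing CHO cells, radioligand 3H-CPX at 0.5 nM.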

Adenosine receptor A2a = Adenosine receptor A2a (Homo sapiens, UniProt P29274); test: Displacement of [3H]ZM241385 from human A2A receptor expressed in HEK293 cell membranes
Sequence of Adenosine receptor A2a (P29274 whole entry): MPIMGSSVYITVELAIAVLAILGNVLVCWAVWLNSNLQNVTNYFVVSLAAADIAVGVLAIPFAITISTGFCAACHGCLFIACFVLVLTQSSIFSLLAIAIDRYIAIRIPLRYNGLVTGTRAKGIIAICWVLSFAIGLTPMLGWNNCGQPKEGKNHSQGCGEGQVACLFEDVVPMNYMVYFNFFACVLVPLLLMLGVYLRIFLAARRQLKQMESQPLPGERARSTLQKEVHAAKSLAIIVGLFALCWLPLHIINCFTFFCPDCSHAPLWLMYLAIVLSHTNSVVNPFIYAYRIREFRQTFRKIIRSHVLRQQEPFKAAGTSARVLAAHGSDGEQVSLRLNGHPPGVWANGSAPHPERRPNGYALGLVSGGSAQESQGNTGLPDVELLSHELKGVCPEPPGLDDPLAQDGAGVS
Method in brief: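 A2A affinity by competition with 3H-ZM241385 (2 nM) for binding sites in membranes from HEK-A2A cells.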

Adenosine receptor A3 = molecular target: T3, Adenosine receptor A3 (Homo sapiens, UniProt P0DMS8); test: Displacement of [125I]-AB-MECA from human A3 receptor expressed in CHO cells; assay type: cell-based
T3 sequence (P0DMS8 whole entry): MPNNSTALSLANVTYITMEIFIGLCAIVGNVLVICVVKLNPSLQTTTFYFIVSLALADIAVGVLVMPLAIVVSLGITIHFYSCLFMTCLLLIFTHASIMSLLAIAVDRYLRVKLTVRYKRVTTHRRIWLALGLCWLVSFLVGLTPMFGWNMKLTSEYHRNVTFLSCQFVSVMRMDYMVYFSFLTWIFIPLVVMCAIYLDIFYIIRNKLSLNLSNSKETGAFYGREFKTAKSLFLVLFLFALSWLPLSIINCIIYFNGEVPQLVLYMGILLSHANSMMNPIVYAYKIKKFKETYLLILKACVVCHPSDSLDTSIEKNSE
Method in brief: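 A3 binding: competition for sites labeled by 125I-AB-MECA using CHO cells expressing the A3 receptor.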

Homo sapiens [1] = species on record: Homo sapiens; test: Selectivity for human A2B receptor over human A1 receptor
Homo sapiens [2] = species on record: Homo sapiens; test: Selectivity for human A2B receptor over human A2A receptor
Homo sapiens [3] = species on record: Homo sapiens; test: Selectivity for human A2B receptor over human A3 receptor

- Ki (Adenosine receptor A2b): 0.018 µM
- Ki (Adenosine receptor A1): 4.2 µM
- Ki (Adenosine receptor A2a): > 5 µM
- Ki (Adenosine receptor A3): 0.27 µM
- Ratio Ki (Homo sapiens [1]): 230
- Ratio Ki (Homo sapiens [2]): > 280
- Ratio Ki (Homo sapiens [3]): 15
SMILES: CCCCn1c(=O)[nH]c2nc(-c3cnn(Cc4cccc(F)c4)c3)[nH]c2c1=O
